Measurements from ChEMBL document CHEMBL4334422, “Toxicities and beneficial protection of H2S donors based on nonsteroidal anti-inflammatory drugs” (Medchemcomm, 2019).
Activity calls are given as the source filed them. No cut-off for these calls is given here.

Legend:
[1] = test system: Rattus norvegicus; assay: Cardioprotective activity in SHR rat assessed as myocardial fiber melting at 10 mg/kg, ip administered for 14 days by TEM analysis; assay type: functional, organism-based
In short: (§1)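 SHRs were given 10 mg·kg⁻¹ intraperitoneally per day for 14 consecutive days, with an ibuprofen comparator and a normal control. Myocardial tissue was then removed. Sections were HE-stained for light microscopy and also examined by transmission electron microscopy at 6000, 10000 and 20000-fold.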

[2] = Toxicity in Wistar kyoto rat assessed as hyperemia in intestinal mucosa at 6.1 mg/kg, ip administered for 14 days by H and E staining based optical microscopic method; assay type: organism-based; conditions: in vivo, 336 h
In short: (§2)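 WKY rats, 3 per group, were dosed for 14 days, with the compound at 10 mg/kg per dose and the ibuprofen comparator at 6.1 mg/kg. Rats were anaesthetised with ether and killed by cervical dislocation. Stomach and intestine were sectioned at 5-10 µm, stained with haematoxylin and eosin, and examined by optical microscopy.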

[3] = Cardiotoxicity in SHR rat assessed as increase in muscle bundle gaps at 10 mg/kg, ip administered for 14 days by H and E staining based microscopic assay; assay type: toxicity, organism-based; conditions: in vivo, 336 h; in short: as §1
[4] = Toxicity in Wistar kyoto rat assessed as swollen gastric mucosal cells at 6.1 mg/kg, ip administered for 14 days by H and E staining based optical microscopic method; assay type: organism-based; conditions: in vivo, 336 h; in short: as §2
[5] = Toxicity in Wistar kyoto rat assessed as hyperemia in gastrointestinal tissue at 6.1 mg/kg, ip administered for 14 days by H and E staining based optical microscopic method; assay type: organism-based; conditions: in vivo, 336 h
In short: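 WKY rats (3 per group) were dosed for 14 days with ibuprofen at 6.1 mg·kg⁻¹ per day or test compound at 10 mg·kg⁻¹. Rats were killed by cervical dislocation after ether anaesthesia. Stomach and intestine were cut into 5–10 µm sections, HE-stained and examined by optical microscopy.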

[6] = test system: Rattus norvegicus; assay: Cardioprotective activity in SHR rat assessed as myocardial contraction band formation at 10 mg/kg, ip administered for 14 days by TEM analysis; assay type: functional, organism-based; in short: as §1
[7] = Cardiotoxicity in SHR rat assessed as neatly arranged myocardial fibers at 10 mg/kg, ip administered for 14 days by H and E staining based microscopic assay; assay type: toxicity, organism-based; conditions: in vivo, 336 h; in short: as §1
[8] = Toxicity in Wistar kyoto rat assessed as inflammatory cell infiltration in gastric mucosa at 6.1 mg/kg, ip administered for 14 days by H and E staining based optical microscopic method; assay type: organism-based; conditions: in vivo, 336 h; in short: as §2
[9] = Toxicity in Wistar kyoto rat assessed as intestinal mucosal edema at 6.1 mg/kg, ip administered for 14 days by H and E staining based optical microscopic method; assay type: organism-based; conditions: in vivo, 336 h; in short: as §2
[10] = test system: H9c2; assay: Cytotoxicity against rat H9c2 cells assessed as reduction in cell viability at 10 to 80 uM incubated for 24 hrs; assay type: cell-based; conditions: h9c2, 24 h
In short: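 Rat cardiac H9c2 cells were grown in DMEM with 10% FBS and penicillin/streptomycin at 37 °C and 5% CO₂. They were seeded at 5×10⁴ cells/mL and allowed to adhere for 8 h. Cells were exposed to 10, 40 or 80 µM compound for 24 h, and survival was compared with untreated cells.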

[11] = Toxicity in Wistar kyoto rat assessed as inflammatory cell infiltration in gastrointestinal tissue at 6.1 mg/kg, ip administered for 14 days by H and E staining based optical microscopic method; assay type: organism-based; conditions: in vivo, 336 h; in short: as §2
[12] = Cardiotoxicity in SHR rat assessed as reduction in muscle bundle gaps at 10 mg/kg, ip administered for 14 days by H and E staining based microscopic assay; assay type: toxicity, organism-based; conditions: in vivo, 336 h; in short: as §1
[13] = test system: Rattus norvegicus; assay: Cardioprotective activity in SHR rat assessed as ventricular pumping dysfunction at 10 mg/kg, ip administered for 14 days by TEM analysis; assay type: functional, organism-based; in short: as §1
[14] = test system: Rattus norvegicus; assay: Cardioprotective activity in SHR rat assessed as myocardial disk dissociation at 10 mg/kg, ip administered for 14 days by TEM analysis; assay type: functional, organism-based; in short: as §1
[15] = test system: Rattus norvegicus; assay: Cardioprotective activity in SHR rat assessed as loosen myocardial fibers at 10 mg/kg, ip administered for 14 days by TEM analysis; assay type: functional, organism-based; in short: as §1
[16] = Cardiotoxicity in SHR rat assessed as collagen fibers stained in interstitium at 10 mg/kg, ip administered for 14 days by H and E staining based microscopic assay; assay type: toxicity, organism-based; conditions: in vivo, 336 h; in short: as §1
[17] = Cardiotoxicity in SHR rat assessed as appearance of myocardial interstitial collagen fibers at 10 mg/kg, ip administered for 14 days by H and E staining based microscopic assay; assay type: toxicity, organism-based; conditions: in vivo, 336 h; in short: as §1
[18] = Cardiotoxicity in SHR rat assessed as coarser myocardial fiber formation at 10 mg/kg, ip administered for 14 days by H and E staining based microscopic assay; assay type: toxicity, organism-based; conditions: in vivo, 336 h; in short: as §1
[19] = test system: Rattus norvegicus; assay: Cardioprotective activity in SHR rat assessed as myocardial fibrous submucosal swelling at 10 mg/kg, ip administered for 14 days by TEM analysis; assay type: functional, organism-based; in short: as §1
[20] = test system: Rattus norvegicus; assay: Cardioprotective activity in SHR rat assessed as swollen myocardial interstitial vascular at 10 mg/kg, ip administered for 14 days by TEM analysis; assay type: functional, organism-based; in short: as §1
[21] = test system: Rattus norvegicus; assay: Cardioprotective activity in SHR rat assessed as swollen myocardial mitochondria at 10 mg/kg, ip administered for 14 days by TEM analysis; assay type: functional, organism-based; in short: as §1
[22] = test system: Rattus norvegicus; assay: Antihypertensive activity in spontaneously hypertensive Wistar kyoto rat assessed as reduction in systolic arterial pressure at 10 mg/kg, ip administered for 6 hrs and measured every 30 mins post treatment by tail-cuff method; assay type: functional
In short: (§3)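 Male SHRs (8 weeks, 300 ± 25 g; 6 per group), given compound intraperitoneally once daily at 8 am in 0.5% (w/v) sodium carboxymethyl cellulose/DMSO 3/1 (v/v), 2 mL·kg⁻¹. Vehicle-treated SHR and WKY controls. SBP, DBP and heart rate were measured by tail-cuff on awake, restrained rats before dosing, then every 30 min for 6 h. Values are mean ± SD of four independent experiments.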

[23] = test system: Rattus norvegicus; assay: Antihypertensive activity in spontaneously hypertensive Wistar kyoto rat assessed as reduction in diastolic arterial pressure at 10 mg/kg, ip administered for 6 hrs and measured every 30 mins post treatment by tail-cuff method; assay type: functional; in short: as §3
[24] = test system: H9c2; assay: Cytoprotective activity against H2O2-induced toxicity in rat H9c2 cells assessed as increase in cell repair at 10 to 80 uM pretreated with compound followed by H2O2 addition and measured after 1 to 8 hrs by giemsa staining based microscopic method; assay type: functional
In short: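 H9c2 cells were injured with H₂O₂ (400 µM) for 1, 4 or 8 h to give light, medium and heavy damage, in the presence of compound at 10–80 µM. Acetaminophen or ibuprofen served as controls. Viability was measured as mean ± SD of three experiments. SOD and MDA contents were measured as mean ± SD of four experiments. Morphology was assessed by Giemsa staining under light microscopy.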

SMILES: CC(C)Cc1ccc(C(C)C(=O)O)cc1 (configuration not stated) [IBUPROFEN]
- Activity [1]: Active
- Activity [2]: Toxic
- Activity [3]: Active
- Activity [4]: Toxic
- Activity [5]: Toxic
- Activity [6]: Active
- Activity [7]: Non-Toxic
- Activity [8]: Toxic
- Activity [9]: Toxic
- Activity [10]: Non-Toxic
- Activity [11]: Toxic
- Activity [12]: Active
- Activity [13]: Active
- Activity [14]: Active
- Activity [15]: Active
- Activity [16]: Active
- Activity [17]: Active
- Activity [18]: Active
- Activity [19]: Active
- Activity [20]: Active
- Activity [21]: Active

SMILES: COC(=O)C1=C(C)NC(C)=C(C(=O)OC)C1c1ccccc1[N+](=O)[O-]
- Activity [22]: inactive
- Activity [23]: inactive

SMILES: CC(=O)Nc1ccc(O)cc1 [ACETAMINOPHEN]
- Activity [24]: Active
- Activity [10]: Non-Toxic

SMILES: C[C@H](CS)C(=O)N1CCC[C@H]1C(=O)O
- Activity [22]: inactive
- Activity [23]: inactive
